Measured values from ChEMBL document CHEMBL4007402 (J Med Chem, 2017).

What was measured:
A498 = assay: Growth inhibition of human A498 cells after 72 hrs by CellTiter-Glo or CCK-8 assay; format: functional; details: A498, 72 h
[1] = Growth inhibition of CHL cells after 72 hrs by CellTiter-Glo or CCK-8 assay; format: cell-based, Cricetulus griseus; details: chinese hamster
[2] = molecular target: Tyrosine-protein kinase ABL1 (Homo sapiens) (UniProt P00519); assay: Inhibition of human nonphosphorylated ABL1 (229 to 512 amino acid residues) expressed in mammalian expression system assessed as remaining activity at 1 uM by KINOMEscan assay relative to control
Method in brief: (§1)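 KINOMEscan competition binding panel of 468 kinases, with the compound tested at 1 µM. Binding is expressed as percent of control relative to DMSO.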

T-24 = assay: Growth inhibition of human T24 cells after 72 hrs by CellTiter-Glo or CCK-8 assay; format: functional; details: T-24, 72 h
[3] = Growth inhibition of human bladder cancer cells after 72 hrs by CellTiter-Glo or CCK-8 assay; format: functional; details: Bladder cancer cell
ACHN = assay: Growth inhibition of human ACHN cells after 72 hrs by CellTiter-Glo or CCK-8 assay; format: functional
[4] = molecular target: Epidermal growth factor receptor (Homo sapiens) (UniProt P00533); assay: Inhibition of recombinant TEL-fused EGFR (unknown origin) expressed in mouse BAF3 cells assessed as growth inhibition after 72 hrs by CellTiter-Glo or CCK-8 assay; format: cell-based
Method in brief: (§2)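 Isogenic murine BaF3 cells transformed with TEL-fused kinases, whose proliferation depends on the fused kinase, were used. Parental BaF3 cells served as the general selectivity counter-screen. The anti-proliferative read-out was reported as GI50.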

[5] = molecular target: T1, Mitogen-activated protein kinase 14 (Homo sapiens, UniProt Q16539); assay: Binding affinity to full length human p38alpha (1 to 360 amino acid residues) expressed in bacterial expression system assessed as percent control number at 1 uM by KINOMEscan assay; method in brief: as §1
[6] = molecular target: Tyrosine-protein kinase ABL1 (Homo sapiens) (UniProt P00519); assay: Inhibition of recombinant TEL-fused ABL (unknown origin) expressed in mouse BAF3 cells assessed as growth inhibition after 72 hrs by CellTiter-Glo or CCK-8 assay; format: cell-based; method in brief: as §2
[7] = AUC (0 to infinity) in Sprague-Dawley rat at 1 mg/kg, iv up to 8 hrs; format: ADME, organism-based; set-up: dose 1 mg/kg, route intravenous, time infinity; details: in vivo
Method in brief: (§3)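 Sprague Dawley rats given a single i.v. dose of 1 mg/kg or an oral dose of 10 mg/kg. Plasma AUC(0-t), AUC(0-∞), MRT(0-t), T1/2, Tmax and Cmax were derived and reported as mean±SD.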

[8] = AUC (0 to t) in Sprague-Dawley rat at 10 mg/kg, po up to 24 hrs; format: ADME, organism-based; set-up: time < 24 hr, dose 10 mg/kg, route oral; details: in vivo; method in brief: as §3
[9] = molecular target: Epithelial discoidin domain-containing receptor 1 (Homo sapiens, UniProt Q08345); assay: Inhibition of human GST-tagged DDR1 catalytic domain expressed in baculovirus expression system by LanthaScreen assay
[10] = Mean residence time (0 to t) in Sprague-Dawley rat at 10 mg/kg, po; format: ADME, organism-based; details: in vivo; method in brief: as §3
[11] = molecular target: Tyrosine-protein kinase ABL1 (Homo sapiens) (UniProt P00519); assay: Binding affinity to human phosphorylated ABL1 (229 to 512 amino acid residues) expressed in mammalian expression system assessed as percent control number at 1 uM by KINOMEscan assay; method in brief: as §1
EJ = assay: Growth inhibition of human EJ cells after 72 hrs by CellTiter-Glo or CCK-8 assay; format: functional
[12] = Cmax in Sprague-Dawley rat at 1 mg/kg, iv up to 8 hrs; format: ADME, organism-based; set-up: dose 1 mg/kg, route intravenous; details: in vivo; method in brief: as §3
[13] = molecular target: T1, Mitogen-activated protein kinase 14; assay: Inhibition of full-length recombinant human GST-tagged p38alpha expressed in Escherichia coli by Z'-LYTE assay
[14] = molecular target: Receptor-type tyrosine-protein kinase FLT3 (Homo sapiens) (UniProt P36888); assay: Inhibition of recombinant TEL-fused FLT3 (unknown origin) expressed in mouse BAF3 cells assessed as growth inhibition after 72 hrs by CellTiter-Glo or CCK-8 assay; format: cell-based; method in brief: as §2
[15] = Mean residence time (0 to t) in Sprague-Dawley rat at 1 mg/kg, iv; format: ADME, organism-based; details: in vivo; method in brief: as §3
PC-3 = assay: Growth inhibition of human PC3 cells after 72 hrs by CellTiter-Glo or CCK-8 assay; format: functional; details: PC-3, 72 h
J82 = assay: Growth inhibition of human J82 cells after 72 hrs by CellTiter-Glo or CCK-8 assay; format: functional; details: J82, 72 h
[16] = Half-life in Sprague-Dawley rat at 10 mg/kg, po; format: ADME, organism-based; details: in vivo; method in brief: as §3
CWR22R = assay: Growth inhibition of human 22Rv1 cells after 72 hrs by CellTiter-Glo or CCK-8 assay; format: functional; details: 22Rv1, 72 h
[17] = Tmax in Sprague-Dawley rat at 1 mg/kg, iv; format: ADME, organism-based; details: in vivo; method in brief: as §3
[18] = Half-life in Sprague-Dawley rat at 1 mg/kg, iv; format: ADME, organism-based; details: in vivo; method in brief: as §3
[19] = AUC (0 to infinity) in Sprague-Dawley rat at 10 mg/kg, po up to 24 hrs; format: ADME, organism-based; set-up: dose 10 mg/kg, time infinity, route oral; details: in vivo; method in brief: as §3
[20] = Growth inhibition of CHO cells after 72 hrs by CellTiter-Glo or CCK-8 assay; format: cell-based, Cricetulus griseus; details: chinese hamster
[21] = Growth inhibition of mouse BAF3 cells after 72 hrs by CellTiter-Glo or CCK-8 assay; format: cell-based; method in brief: as §2
[22] = molecular target: Platelet-derived growth factor receptor alpha (Homo sapiens) (UniProt P16234); assay: Inhibition of recombinant TEL-fused PDGFR-alpha (unknown origin) expressed in mouse BAF3 cells assessed as growth inhibition after 72 hrs by CellTiter-Glo or CCK-8 assay; format: cell-based; method in brief: as §2
[23] = Cmax in Sprague-Dawley rat at 10 mg/kg, po up to 24 hrs; format: ADME, organism-based; set-up: dose 10 mg/kg, route oral; details: in vivo; method in brief: as §3
[24] = molecular target: Platelet-derived growth factor receptor beta (Homo sapiens) (UniProt P09619); assay: Inhibition of recombinant TEL-fused PDGFR-beta (unknown origin) expressed in mouse BAF3 cells assessed as growth inhibition after 72 hrs by CellTiter-Glo or CCK-8 assay; format: cell-based; method in brief: as §2

Chain of Tyrosine-protein kinase ABL1 (Homo sapiens) (P00519 whole entry, the tested form may be a part): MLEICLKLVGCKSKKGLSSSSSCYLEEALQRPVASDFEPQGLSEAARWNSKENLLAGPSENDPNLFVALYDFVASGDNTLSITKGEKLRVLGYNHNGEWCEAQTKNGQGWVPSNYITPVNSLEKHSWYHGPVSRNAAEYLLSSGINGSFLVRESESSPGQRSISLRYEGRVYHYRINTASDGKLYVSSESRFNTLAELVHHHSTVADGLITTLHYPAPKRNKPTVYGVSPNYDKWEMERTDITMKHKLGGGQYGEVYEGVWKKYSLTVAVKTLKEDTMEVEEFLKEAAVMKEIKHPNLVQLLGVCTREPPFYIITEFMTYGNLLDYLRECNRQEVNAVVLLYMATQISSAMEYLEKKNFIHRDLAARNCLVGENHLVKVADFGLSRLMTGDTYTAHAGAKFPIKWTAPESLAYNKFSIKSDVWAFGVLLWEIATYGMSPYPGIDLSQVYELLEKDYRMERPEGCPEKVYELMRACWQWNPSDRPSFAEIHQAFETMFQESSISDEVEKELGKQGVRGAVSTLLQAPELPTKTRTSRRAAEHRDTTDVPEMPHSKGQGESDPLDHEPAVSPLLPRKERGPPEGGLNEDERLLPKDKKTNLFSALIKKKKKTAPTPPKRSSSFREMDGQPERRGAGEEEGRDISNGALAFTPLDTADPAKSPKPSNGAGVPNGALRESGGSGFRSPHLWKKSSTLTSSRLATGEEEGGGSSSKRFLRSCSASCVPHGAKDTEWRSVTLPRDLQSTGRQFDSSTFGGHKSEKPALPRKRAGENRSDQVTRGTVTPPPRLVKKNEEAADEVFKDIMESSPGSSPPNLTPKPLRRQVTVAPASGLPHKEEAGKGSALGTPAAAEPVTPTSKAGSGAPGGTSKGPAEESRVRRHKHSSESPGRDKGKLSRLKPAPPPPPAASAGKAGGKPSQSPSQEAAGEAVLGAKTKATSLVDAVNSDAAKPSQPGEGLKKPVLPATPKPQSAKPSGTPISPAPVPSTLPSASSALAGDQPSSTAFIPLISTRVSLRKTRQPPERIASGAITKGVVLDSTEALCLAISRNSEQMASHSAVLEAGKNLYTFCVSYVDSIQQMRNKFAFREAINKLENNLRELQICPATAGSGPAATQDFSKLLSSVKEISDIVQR
T1 sequence (Q16539 whole entry, the tested form may be a part): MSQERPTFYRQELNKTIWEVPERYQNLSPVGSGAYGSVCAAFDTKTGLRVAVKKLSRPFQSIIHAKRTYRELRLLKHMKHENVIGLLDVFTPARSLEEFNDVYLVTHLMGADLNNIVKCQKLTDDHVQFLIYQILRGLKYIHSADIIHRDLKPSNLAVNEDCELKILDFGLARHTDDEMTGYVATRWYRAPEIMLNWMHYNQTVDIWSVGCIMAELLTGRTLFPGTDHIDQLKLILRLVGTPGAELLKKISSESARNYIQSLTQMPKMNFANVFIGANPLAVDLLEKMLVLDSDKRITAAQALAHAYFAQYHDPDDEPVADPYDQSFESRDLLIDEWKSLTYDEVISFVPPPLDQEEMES
Chain of Receptor-type tyrosine-protein kinase FLT3 (Homo sapiens) (P36888 whole entry, the tested form may be a part): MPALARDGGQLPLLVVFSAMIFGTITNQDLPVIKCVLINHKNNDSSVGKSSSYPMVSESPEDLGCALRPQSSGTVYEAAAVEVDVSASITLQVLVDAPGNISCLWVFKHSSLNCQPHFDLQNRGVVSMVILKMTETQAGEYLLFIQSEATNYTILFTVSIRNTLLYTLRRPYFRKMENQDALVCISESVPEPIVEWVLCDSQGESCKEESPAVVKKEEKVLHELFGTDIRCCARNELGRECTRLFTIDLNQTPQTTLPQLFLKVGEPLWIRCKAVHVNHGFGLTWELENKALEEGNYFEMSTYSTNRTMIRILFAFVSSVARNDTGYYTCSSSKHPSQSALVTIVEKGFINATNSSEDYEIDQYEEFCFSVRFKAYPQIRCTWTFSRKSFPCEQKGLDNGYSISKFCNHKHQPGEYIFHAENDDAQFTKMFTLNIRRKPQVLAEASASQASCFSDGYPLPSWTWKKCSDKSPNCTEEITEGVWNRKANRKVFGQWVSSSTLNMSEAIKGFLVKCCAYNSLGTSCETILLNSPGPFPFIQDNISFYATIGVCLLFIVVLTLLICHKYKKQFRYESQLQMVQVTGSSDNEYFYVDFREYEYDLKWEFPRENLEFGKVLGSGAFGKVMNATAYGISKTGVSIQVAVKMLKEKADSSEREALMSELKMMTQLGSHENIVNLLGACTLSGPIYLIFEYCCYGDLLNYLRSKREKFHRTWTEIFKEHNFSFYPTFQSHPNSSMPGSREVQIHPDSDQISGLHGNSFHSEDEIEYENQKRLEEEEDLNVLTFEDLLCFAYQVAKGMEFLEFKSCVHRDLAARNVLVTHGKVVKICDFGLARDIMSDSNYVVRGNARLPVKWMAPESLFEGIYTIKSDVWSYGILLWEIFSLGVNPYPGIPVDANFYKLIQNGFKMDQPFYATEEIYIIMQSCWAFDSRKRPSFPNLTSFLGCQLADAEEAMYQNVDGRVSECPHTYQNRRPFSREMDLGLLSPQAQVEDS
Chain of Platelet-derived growth factor receptor alpha (Homo sapiens) (P16234 whole entry, the tested form may be a part): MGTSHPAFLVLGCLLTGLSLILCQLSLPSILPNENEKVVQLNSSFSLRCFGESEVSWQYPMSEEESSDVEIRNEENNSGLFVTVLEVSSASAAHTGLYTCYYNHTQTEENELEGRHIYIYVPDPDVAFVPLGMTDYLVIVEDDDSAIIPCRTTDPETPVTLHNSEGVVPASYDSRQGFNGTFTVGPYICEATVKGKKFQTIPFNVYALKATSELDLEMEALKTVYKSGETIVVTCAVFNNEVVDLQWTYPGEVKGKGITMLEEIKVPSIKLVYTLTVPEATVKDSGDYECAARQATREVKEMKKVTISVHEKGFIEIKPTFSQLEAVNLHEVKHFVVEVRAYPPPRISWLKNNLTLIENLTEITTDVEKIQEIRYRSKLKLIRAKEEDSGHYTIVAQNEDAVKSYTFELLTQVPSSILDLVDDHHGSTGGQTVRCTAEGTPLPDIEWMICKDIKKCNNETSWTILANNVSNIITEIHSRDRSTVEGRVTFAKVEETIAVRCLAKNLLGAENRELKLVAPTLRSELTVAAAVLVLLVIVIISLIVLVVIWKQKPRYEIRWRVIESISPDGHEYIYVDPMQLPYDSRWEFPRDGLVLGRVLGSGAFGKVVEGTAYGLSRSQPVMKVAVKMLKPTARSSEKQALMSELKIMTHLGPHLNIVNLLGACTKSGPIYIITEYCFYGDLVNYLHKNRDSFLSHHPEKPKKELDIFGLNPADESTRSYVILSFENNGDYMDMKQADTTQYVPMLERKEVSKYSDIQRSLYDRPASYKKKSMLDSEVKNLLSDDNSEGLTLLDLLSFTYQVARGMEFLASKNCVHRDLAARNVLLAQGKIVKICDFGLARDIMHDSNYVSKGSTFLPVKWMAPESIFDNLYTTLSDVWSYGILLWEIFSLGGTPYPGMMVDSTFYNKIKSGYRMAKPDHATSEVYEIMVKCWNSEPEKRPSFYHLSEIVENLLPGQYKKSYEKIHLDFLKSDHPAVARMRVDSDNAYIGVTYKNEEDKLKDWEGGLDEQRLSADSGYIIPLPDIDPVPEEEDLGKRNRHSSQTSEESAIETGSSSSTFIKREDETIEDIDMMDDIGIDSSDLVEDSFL
Chain of Epidermal growth factor receptor (Homo sapiens) (P00533 whole entry, the tested form may be a part): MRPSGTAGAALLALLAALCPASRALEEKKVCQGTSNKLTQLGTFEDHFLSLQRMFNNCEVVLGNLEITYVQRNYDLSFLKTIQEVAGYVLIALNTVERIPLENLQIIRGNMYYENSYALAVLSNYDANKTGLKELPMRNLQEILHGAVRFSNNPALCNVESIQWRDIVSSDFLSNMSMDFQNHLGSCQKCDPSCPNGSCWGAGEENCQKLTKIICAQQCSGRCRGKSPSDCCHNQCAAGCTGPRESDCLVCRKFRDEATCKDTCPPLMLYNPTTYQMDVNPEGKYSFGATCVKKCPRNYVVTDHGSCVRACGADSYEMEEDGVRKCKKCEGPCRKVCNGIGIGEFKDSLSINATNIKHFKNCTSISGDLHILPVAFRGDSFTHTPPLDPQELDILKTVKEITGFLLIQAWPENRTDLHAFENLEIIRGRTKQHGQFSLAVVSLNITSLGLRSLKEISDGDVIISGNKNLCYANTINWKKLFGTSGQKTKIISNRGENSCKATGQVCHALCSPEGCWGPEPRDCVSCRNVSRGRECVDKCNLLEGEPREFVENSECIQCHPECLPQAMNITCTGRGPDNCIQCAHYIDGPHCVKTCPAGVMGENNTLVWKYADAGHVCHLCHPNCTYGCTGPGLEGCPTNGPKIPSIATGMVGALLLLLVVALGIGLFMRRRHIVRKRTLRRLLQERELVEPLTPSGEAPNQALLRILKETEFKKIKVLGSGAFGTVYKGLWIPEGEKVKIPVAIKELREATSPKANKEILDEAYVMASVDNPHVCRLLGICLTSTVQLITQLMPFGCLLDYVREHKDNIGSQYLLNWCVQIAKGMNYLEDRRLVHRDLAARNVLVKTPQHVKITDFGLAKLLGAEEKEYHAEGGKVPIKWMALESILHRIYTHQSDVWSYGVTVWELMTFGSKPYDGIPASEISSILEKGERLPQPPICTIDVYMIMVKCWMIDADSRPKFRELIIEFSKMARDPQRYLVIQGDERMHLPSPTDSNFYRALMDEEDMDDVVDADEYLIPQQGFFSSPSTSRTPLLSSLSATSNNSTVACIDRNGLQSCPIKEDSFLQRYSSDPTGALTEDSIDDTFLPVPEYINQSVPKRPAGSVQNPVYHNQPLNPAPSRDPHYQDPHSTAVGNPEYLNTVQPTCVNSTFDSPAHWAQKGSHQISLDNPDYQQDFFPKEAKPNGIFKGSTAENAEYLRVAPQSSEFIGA

Activity [2]: 0.7%
GI50 (ACHN): 4.93 µM
GI50 [4]: > 10 µM
Activity [5]: 0%
GI50 [6]: 2.56 µM
AUC(0-inf) [7]: 1390 ng·h/mL
AUC(0-t) at 24 h [8]: 13.4 ng·h/mL
IC50 [9]: 0.265 µM
MRT last [10]: 166 min
Activity [11]: 6.5%
Cmax [12]: 13600 ng/mL
IC50 [13]: 0.106 µM
GI50 [14]: > 10 µM
MRT last [15]: 13.4 min
GI50 (PC-3): 3.45 µM
half-life [16]: 367 min
Tmax [17]: 1.02 min
half-life [18]: 48 min
AUC(0-inf) [19]: 27.6 ng·h/mL
GI50 [22]: 0.67 µM
Cmax [23]: 5.58 ng/mL
GI50 [24]: 0.91 µM
Structure (SMILES): C=CC(=O)Nc1cc(Nc2ncc(C(=O)Nc3cc(NC(=O)c4cc(OC)c(OC)c(OC)c4)ccc3C)c(NC)n2)ccc1C
GI50 (A498): > 10 µM
GI50 at 72 h [1]: > 10 µM
GI50 (T-24): 8.98 µM
GI50 [3]: 8.87 µM
GI50 (EJ): > 10 µM
GI50 (J82): 5.78 µM
GI50 (CWR22R): 3.45 µM
GI50 at 72 h [20]: > 10 µM
GI50 at 72 h [21]: > 10 µM
